CASP6 VEID inh = human caspase-6 inhibitors, primary screen, biochemical, VEID-R110 fluorescence, single point, set 2 | purified caspase-6, Z-VEID-R110 cleavage fluorescence | inhibition, % at 12.5 µM | actives 0.53% (n = 350,000);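 active = mean inhibition across replicates at least about 35%, with every replicate also reaching that limit, limit read from the data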;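 note: 0% = median of neutral control wells and 100% = no fluorescence left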
Target sequence (P55212 24-179 limits assumed): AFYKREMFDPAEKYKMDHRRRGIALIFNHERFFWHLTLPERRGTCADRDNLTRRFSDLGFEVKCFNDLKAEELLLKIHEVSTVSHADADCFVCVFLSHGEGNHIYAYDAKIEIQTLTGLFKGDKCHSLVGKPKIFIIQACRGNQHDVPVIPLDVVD
Target sequence (P55212 194-293 limits assumed): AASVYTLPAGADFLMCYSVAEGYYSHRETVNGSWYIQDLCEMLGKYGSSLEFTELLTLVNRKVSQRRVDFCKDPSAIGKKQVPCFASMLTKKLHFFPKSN
UHRF1 MBD2 ctr = UHRF1 methylated DNA binding inhibitors, primary screen, counter-screen for MBD2 inhibitor project, biochemical, TR-FRET, human UHRF1, single concentration; E3 ubiquitin-protein ligase UHRF1 (Homo sapiens), Q96T88; UHRF1 binding to methylated oligo; inhibition, % at 4.4 µM; actives 0.75% (n = 370,000); AID 687016, 2013; in the data active = inhibition above about 21%;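 note: UHRF1 SRA domain binding a hemimethylated CpG hairpin DNA probe; 0% = median of test compound wells and 100% = reference inhibitor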
TDP2 absorb = human TDP2 enzyme inhibitors, primary screen, biochemical, epi absorbance, recombinant enzyme; Tyrosyl-DNA phosphodiesterase 2 (Homo sapiens), O95551; T5PNP hydrolysis, p-nitrophenol absorbance 415 nm; inhibition, % at 12.8 µM; actives 0.34% (n = 370,000); AID 720702, 2013;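 active = inhibition above the mean of all tested compounds plus 3 SD, set per campaign, cut at about 25% in these data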;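 note: 0% = DMSO with enzyme and 100% = buffer with substrate but no TDP2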
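Evaluation: % inhibition relative to enzyme-containing and enzyme-free wells. Material: recombinant human TDP2. Benchmarks: enzyme-free and DMSO wells. Timing: enzyme reaction with compound for 2 h at 37 °C. Compound dosing: 12.8 µM only. Measured by: p-Nitrophenol epi absorbance. Reagent: T5PNP substrate at 5 mM, a TopII-DNA adduct mimic. Replication: single well per compound.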
NSD2 HMT inh = NSD2 histone methyltransferase inhibitors, primary screen, biochemical, AlphaScreen, single concentration, set 2; inhibition, % at 12.5 µM; NSD2 peptide methylation, 120 min; actives 0.54% (n = 310,000); AID 743445, 2014; in the data active = inhibition above about 50%
LEDGF integ inh = blockers of LEDGF/p75-dependent integrase strand transfer – biochemical, TR-FRET, high throughput, primary screen; HIV-1 integrase (with human LEDGF/p75); TR-FRET IN-LEDGF/p75 DNA integration, Eu/Cy5; inhibition, % at 3.7 µM; actives 0.64% (n = 370,000); AID 743269, 2014;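 active = inhibition above the screen-wide mean plus 3 SD, cut at about 13% in these data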;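 note: signal is the Cy5 over europium emission ratio at 671 and 618 nm; 0% = plate median of compound wells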
MBD2 inh = inhibitors of MBD2 binding to methylated DNA, primary screen, biochemical, TR-FRET, DNA-binding domain, human | Methyl-CpG-binding domain protein 2 (Homo sapiens), Q9UBB5 | MBD2 binding to methylated oligonucleotide | inhibition, % at 4.4 µM | actives 0.31% (n = 370,000); in the data active = inhibition above about 13%
An asterisk follows results filed as active; x = no result given; ! = repeats disagree. A selection: hits, their analogues and other compounds. The true share with any hit is near 1.8%.

SMILES	CASP6 VEID inh	UHRF1 MBD2 ctr	TDP2 absorb	NSD2 HMT inh	LEDGF integ inh	MBD2 inh
O=C(C[C@H]1C[C@@H]2c3cc(NC(=O)Cc4ccncc4)ccc3O[C@@H]2[C@H](CO)O1)NCCN1CCCCC1	-1	x	x	x	x	x
CCOC(=O)c1ccc(NC(=O)C(=O)NCc2ccco2)cc1	0	24*	12	2	3	1
COc1cccc(NC(=O)C2CCCN2C(=O)Nc2cccc(F)c2)c1 (stereo not drawn)	x	63*	12	x	-1	3
COC(=O)C1=C(CCc2ccccc2)NC(=O)NC1c1ccc(C#N)cc1 (stereo not drawn)	2	1	-5	x	2	0
N#Cc1ccc(-c2ccc([C@@H]3[C@H]4CNCC(=O)N4[C@H]3CO)cc2)cc1	-2	x	x	x	x	x
CC(=O)c1cnc(-c2cccc(Cl)c2)s1	3	37*	5	-3	-2	5
COC(=O)CCc1c(C)c(C(=O)c2cc(F)c(F)c(F)c2F)c2ccccn12	62*	11	5	31	6	-1
C[C@@H]1CN([C@H](C)CO)C(=O)c2cc(NC(=O)Nc3ccc(C(F)(F)F)cc3)ccc2O[C@@H](C)CCCCO[C@@H]1CN(C)Cc1ccccc1	-2	x	x	x	x	x
CCOc1ccc(-n2cc(-c3ccccc3)c3c(SC(C)C(=O)OC)ncnc32)cc1 (stereo not drawn)	-2	22*	4	3	6	5
O=S(=O)(c1cccc2cccnc12)N1CCN(c2ccc(F)cc2)CC1	42*	-1	6	0	-2	0
Cc1ccc(C(=O)NCC(=O)O)o1	0	0	-5	0	52*	1
COc1ccc(Cl)cc1NC(=O)c1ccc2c(SCC(=O)O)c3c(nc2c1)CCCC3	37*	-1	13	x	-1	-3
COc1ccc(C)cc1S(=O)(=O)N1CCCC(N2CCOCC2)C1 (stereo not drawn)	3	4	-15	1	4	3
O=C1/C(=C\c2ccco2)SC(=S)N1c1ccc(O)cc1	38*	5	8	10	11	8
COC(=O)/C=c1/s/c(=C(/C#N)C(=O)N2CCOCC2)n(-c2ccccc2)c1=O	x	80*	-9	10	-2	2
Cc1cc(Oc2ccc(C#N)cc2)nc(N2CCOCC2)n1	x	21*	10	0	1	11
COC(=O)c1ccc(CN2CC(=O)N3[C@@H](CO)[C@@H](c4ccc(Br)cc4)[C@@H]3C2)cc1	3	x	x	x	x	x
O=C(O)C1C2C=CC(C2)C1C(=O)NCc1cccs1 (stereo not drawn)	45*	2	2	-1	-3	-1
O=C(C[C@H]1CC[C@H](NC(=O)C2CCC2)[C@H](CO)O1)NCc1ccccc1Cl	-1	x	x	x	x	x
CCC12CN(C(=O)c3ccco3)CC(CC)(CN(C(=O)c3ccco3)C1)C2=O	55*	2	7	0	1	0
CC(CNC(=O)CC[C@H]1O[C@@H](n2cnc3c(NC(=O)c4ccccc4)ncnc32)[C@H](O)[C@@H]1O)c1ccccc1 (stereo partly drawn)	x	27*	-9	x	1	0
C[C@@H]1CN([C@H](C)CO)C(=O)c2cc(NS(=O)(=O)c3cccs3)ccc2O[C@@H](C)CCCCO[C@@H]1CN(C)S(C)(=O)=O	-1	x	x	x	x	x
COC(=O)CSC1=C(C#N)C(c2ccc(Cl)cc2)C(C(=O)OC)C(=O)N1 (stereo not drawn)	x	23*	14	0	1	11
CCOc1ccc(C(=O)NC(=S)N(Cc2ccccc2)Cc2ccccc2)cc1	-1	-3	-8	-1	10	-3
Nc1c(C(=O)N/N=C/c2cccnc2)oc2nc(-c3ccccc3)cc(-c3ccco3)c12	6	-5	-4	-2	5	-7

Screening results deposited in PubChem BioAssay by several laboratories.
